“Also recorded” adds a separate entry of the source. Where a SMILES comes first, the peptide text is derived from it.
Legend:
human erythrocyte ghosts [1] = experiment: Ektacytometry of resealed ghosts; assay type: cell-based; details: 6 or 15 μM cyclic peptide resealed; elongation index vs shear stress
Method in brief: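 Washed human red cells from ACD-anticoagulated volunteer blood, with buffy coat and plasma removed, were suspended in PBS/5 mM glucose/2 mM MgCl2 with cyclized test peptide or without (control). Cells were flash-frozen in liquid N2 for 40 s, thawed at room temperature, then resealed 45 min at 37°C. Ghosts were washed in PBS/glucose/0.5% BSA and assessed by ektacytometry as elongation index under gradually increasing shear stress.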

human erythrocyte ghosts [2] = experiment: Peptide resealing into red cells, morphology by light microscopy; assay type: cell-based; details: peptide 0, 6, 12 or 30 μM resealed 45 min at 37°C; 100x oil immersion

SMILES: CSCC[C@@H]1NC(=O)[C@H](C(C)C)NC(=O)[C@H](CC(C)C)NC(=O)[C@H](CCC(=O)O)NC(=O)[C@@H](N)CSSC[C@@H](C(=O)O)NC(=O)[C@H](CC(C)C)NC(=O)[C@H](CCC(=O)O)NC(=O)[C@H](CCC(N)=O)NC(=O)[C@H](CC(N)=O)NC(=O)[C@H](CCCCN)NC(=O)[C@H](CCC(=O)O)NC(=O)[C@H](CC(=O)O)NC1=O [cyclized peptide] (HELM PEPTIDE1{C.E.L.V.M.D.E.K.N.Q.E.L.C}$PEPTIDE1,PEPTIDE1,1:R3-13:R3$$$V2.0; N-terminus and C-terminus assumed)
- effect on membrane deformability (in words) (human erythrocyte ghosts [1]): compromised membrane deformability
- effect on red cell membrane morphology (in words) (human erythrocyte ghosts [2]): membrane blebbing and a gradual decrease in membrane surface area; also recorded: extensive vesiculation at higher peptide concentrations

— publication PMC3448790 (Biochemistry, 2012)
